Data published in ChEMBL document CHEMBL5712071, “BET bromodomain protein inhibition is a therapeutic option for medulloblastoma” (Oncotarget, 2013).
The source made the active and inactive calls. No cut-off for these calls is given here.

Assays:
[1] = target: Bromodomain-containing protein 4 (Homo sapiens) (UniProt O60885); conditions: HD-MB03, dose 500.0 nM, time 24.0 hrs
[2] = system: HD-MB03; test: Anti-proliferative activity against human HD-MB03 cells assessed as reduction in cell viability incubated for 120 hrs by MTT assay; assay type: functional, cell-based; conditions: HD-MB03, 120 h
Procedure, shortened: (§1)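 Cells seeded in triplicate at 2 × 10^3 per well and allowed to adhere for 24h. JQ1 was given as serial dilutions in full medium, 1nM-6µM, from a 10 mM DMSO stock. Viability was read by MTT at each time point and IC50 derived from dose-response curves. Culture media were RPMI 1640/10% FCS for HD-MB3 (plus 1% NEAA), ONS-76, Daoy and UW-228, and EMEM/10% FCS for D-283 and D-341.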

[3] = system: ONS-76; test: Induction of apoptosis in human ONS-76 cells assessed as increase in population of cells in sub-G1 phase at 500 nM incubated for 72 hrs by ELISA; assay type: functional, cell-based
Procedure, shortened: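 Cell death ELISA on ONS-76 or UW-228 cells seeded 2 × 10^3 per well in triplicate and allowed 24h to adhere. Treated with 500 nM JQ1 or DMSO for 72h, then apoptotic cell death measured by Cell Death Detection ELISA per kit protocol. Experiments repeated at least 3 times.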

[4] = system: D341 cell line; test: Anti-proliferative activity against human D341 cells assessed as reduction in cell viability incubated for 48 hrs by MTT assay; assay type: functional, cell-based; conditions: D341, 48 h
Procedure, shortened: as §1

[5] = system: Daoy; test: Induction of apoptosis in human Daoy cells assessed as increase in population of cells in G1 phase at 500 nM incubated for 72 hrs by flow cytometry; assay type: functional, cell-based
Procedure, shortened: (§2)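 Cells were cultured with 500 nM JQ1 or DMSO control, trypsinised and washed 3 times in PBS. DNA was stained with propidium iodide for 15 min and DNA content analysed by flow cytometry to give G1 and sub-G1 fractions.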

[6] = system: Daoy; test: Antiproliferative activity against human Daoy cells at 500 nM incubated for 72 hrs by BrdU ELISA method; assay type: functional, cell-based
Procedure, shortened: (§3)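 Cells seeded in triplicate at 2 × 10^3 per well with 24h adherence, then treated with 500 nM JQ1 or DMSO control for 72h. Proliferation was measured by BrdU incorporation ELISA. Experiments were run independently at least 3 times.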

[7] = system: HD-MB03; test: Induction of apoptosis in human HD-MB03 cells assessed as increase in population of cells in sub-G1 phase at 500 nM incubated for 72 hrs by flow cytometry; assay type: functional, cell-based
Procedure, shortened: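 PI flow cytometry: cells seeded in triplicate, adhered 24h, then exposed to 500 nM JQ1 or DMSO control (methods give 48h culture, legend gives 72h). Harvested by trypsin, washed 3 times in PBS, stained with propidium iodide 15 min, DNA content read by flow cytometry. Sub-G1 fraction taken as apoptotic. Experiments repeated at least 3 times.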

[8] = system: D283 Med; test: Antiproliferative activity against human D283 cells at 500 nM incubated for 72 hrs by BrdU ELISA method; assay type: functional, cell-based
Procedure, shortened: as §3

[9] = system: HD-MB03; test: Anti-proliferative activity against human HD-MB03 cells assessed as reduction in cell viability incubated for 48 hrs by MTT assay; assay type: functional, cell-based; conditions: HD-MB03, 48 h
Procedure, shortened: as §1

[10] = system: Daoy; test: Induction of senescence in human Daoy cells assessed as increase in population of cells in G1 phase at 500 nM incubated for 72 hrs by fluorometric SA-beta-gal activity assay; assay type: functional, cell-based
Procedure, shortened: (§4)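 Senescence read as fluorometric SA-β-gal activity. Cells seeded 2 × 10^3 per well in triplicate and allowed 24h to adhere, then exposed to 500 nM JQ1 or DMSO control for 72h. Assayed per kit protocol. Experiments repeated at least 3 times.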

[11] = target: Bromodomain-containing protein 4 (Homo sapiens) (UniProt O60885); conditions: ONS-76, dose 500.0 nM, time 72.0 hrs
[12] = system: D283 Med; test: Anti-proliferative activity against human D283 cells assessed as reduction in cell viability incubated for 96 hrs by MTT assay; assay type: functional, cell-based
Procedure, shortened: as §1

[13] = system: D341 cell line; test: Anti-proliferative activity against human D341 cells assessed as reduction in cell viability incubated for 72 hrs by MTT assay; assay type: functional, cell-based; conditions: D341, 72 h
Procedure, shortened: as §1

[14] = system: ONS-76; test: Induction of apoptosis in human ONS-76 cells assessed as increase in population of cells in G1 phase at 500 nM incubated for 72 hrs by ELISA; assay type: functional, cell-based
[15] = system: D341 cell line; test: Induction of apoptosis in human D341 cells assessed as increase in population of cells in sub-G1 phase at 500 nM incubated for 72 hrs by flow cytometry; assay type: functional, cell-based
Procedure, shortened: as §2

[16] = target: Bromodomain-containing protein 4 (Homo sapiens) (UniProt O60885); conditions: HD-MB03, dose 500.0 nM, time 96.0 hrs
[17] = system: D341 cell line; test: Induction of apoptosis in human D341 cells assessed as increase in population of cells in G1 phase at 500 nM incubated for 72 hrs by flow cytometry; assay type: functional, cell-based
Procedure, shortened: as §2

[18] = target: Bromodomain-containing protein 4 (Homo sapiens) (UniProt O60885); conditions: HD-MB03, dose 500.0 nM, time 6-24 hrs
[19] = system: ONS-76; test: Induction of senescence in human ONS-76 cells assessed as increase in population of cells in G1 phase at 500 nM incubated for 72 hrs by fluorometric SA-beta-gal activity assay; assay type: functional, cell-based
Procedure, shortened: as §4

[20] = system: D341 cell line; test: Induction of apoptosis in human D341 cells assessed as increase in population of cells in sub-G1 phase at 500 nM incubated for 72 hrs by ELISA; assay type: functional, cell-based
[21] = system: ONS-76; test: Anti-proliferative activity against human ONS-76 cells assessed as reduction in cell viability incubated for 72 hrs by MTT assay; assay type: functional, cell-based; conditions: ONS-76, 72 h
Procedure, shortened: as §1

[22] = target: Bromodomain-containing protein 4 (Homo sapiens) (UniProt O60885); conditions: D283 Med, dose 500.0 nM, time 24.0 hrs
[23] = target: Bromodomain-containing protein 4 (Homo sapiens) (UniProt O60885); conditions: UW228, dose 500.0 nM, time 72.0 hrs
[24] = system: HD-MB03; test: Inhibition of BRD4 female athymic (nu/nu) mouse xenografted with human HD-MB03 cells as reduction in MYC mRNA expression in tumor at 50 mg/kg, ip administered at 0, 12, 24 and 36 hrs over 2-day course by RT-PCR analysis; assay type: functional, organism-based
Procedure, shortened: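 Same flank HD-MB3 xenografts in female nu/nu mice. Given 4 i.p. doses of JQ1 50 mg/kg (or DMSO) at 0, 12, 24 and 36h; tumours excised 4h after the last dose and snap-frozen. MYC measured by RT-PCR (mean ± S.D.) or western blot with β-actin loading control, 3 tumours per group.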

[25] = system: D341 cell line; test: Anti-proliferative activity against human D341 cells assessed as reduction in cell viability incubated for 96 hrs by MTT assay; assay type: functional, cell-based; conditions: D341, 96 h
Procedure, shortened: as §1

[26] = target: Bromodomain-containing protein 4 (Homo sapiens) (UniProt O60885); conditions: HD-MB03, dose 500.0 nM, time 6-24 hrs; remark: listed apart in the source
[27] = system: HD-MB03; test: Induction of apoptosis in human HD-MB03 cells assessed as increase in population of cells in sub-G1 phase at 500 nM incubated for 72 hrs by ELISA; assay type: functional, cell-based

Cc1sc2c(c1C)C(c1ccc(Cl)cc1)=N[C@@H](CC(=O)OC(C)(C)C)c1nnc(C)n1-2
inhibition [1]: > 80%
IC50 [2]: 153 nM
Activity [3]: Active
IC50 [4]: 924 nM
Activity [5]: Active
Activity [6]: Active
Activity [7]: Active
Activity [8]: Active
IC50 [9]: 364 nM
Activity [10]: Active
inhibition [11]: Active
IC50 [12]: 256 nM
IC50 [13]: 244 nM
Activity [14]: Active
Activity [15]: Active
inhibition [16]: inactive
Activity [17]: Active
inhibition [18]: Active
Activity [19]: Active
Activity [20]: Active
IC50 [21]: 87 nM
inhibition [22]: Active
inhibition [23]: Active
inhibition [24]: Active
IC50 [25]: 157 nM
inhibition [26]: Active
Activity [27]: Active
